Fewer inactive variants are shown than the library holds.
B1: tRNA (parent)
chain: GUUCCGUUGGCGUAAUGGUAACGCGUCUCCCUCCUAAGGAGAAGACUGCGGGUUCGAGUCCCGUACGGAACG

Variants of: B1
Test: yeast fitness relative to wild type (ratio to wild type); higher = fitter; tRNA-Arg(CCU), competitive growth, 37 C, YPD
Method in brief: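 The tRNA-Arg(CCU) gene variants were made by chemical synthesis with a 3% per-site mutation rate at 69 sites and inserted at the native genomic locus of Saccharomyces cerevisiae. After pooling, the strains were competed in YPD at 37°C for 24 hours in six parallel replicates. Gene amplicons from the start population and each end population were read by 100-nucleotide paired-end sequencing, and Darwinian fitness relative to wild type was taken from genotype frequency changes. Genotypes needed ≥ 100 starting reads, and estimates < 0.5 were set to 0.5.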

| Variant | yeast fitness |
| --- | --- |
| A57C A69U | 0.605 |
| U3C C29U A36U C66U G67A | ≤ 0.5 |
| C4U A15G C22U | 0.559 |
| U2G A14C C33A C46G | ≤ 0.5 |
| G50A A65U | 0.703 |
| C34U U47G G58C | 0.518 |
| U16G G44C C62A | 0.875 |
| G18C C66A A69U | ≤ 0.5 |
| C22U C30A U64A | 0.574 |
| G9A C34U C46A C62U C66U | ≤ 0.5 |
| A15C A37C A42U | ≤ 0.5 |
| U13A C33U A42G G52C A65G | ≤ 0.5 |
| G9A C31U A70C | 0.766 |
| C11A C29G A65U G68A | ≤ 0.5 |
| C4G A21C C22U | 0.626 |
| C27U U32A C33A | 0.51 |
| G17A C22G | 0.837 |
| G41A U53C | 0.626 |
| U7A C46G A69C | 0.607 |
| C5U C33U G39A | 0.649 |
| U3C C4G | 0.891 |
| U2G C4G A21C | 0.725 |
| U19G A65G A70C | 0.733 |
| U3G C5U C31A A65U | ≤ 0.5 |

| Variant | yeast fitness |
| --- | --- |
| A42C G52A G56C | ≤ 0.5 |
| G12A C29U | 0.735 |
| C34A A37G C61A | ≤ 0.5 |
| U8C A14C C31U | ≤ 0.5 |
| C11A A14G | 0.628 |
| U28G C46U C60A | ≤ 0.5 |
| U32G U35G A36C U54C | ≤ 0.5 |
| G12A U13C G44C | 0.554 |
| A20C C31G C61G A65G | ≤ 0.5 |
| C11U A21U G41A A57C | ≤ 0.5 |
| C4U A14G C30G A36U | ≤ 0.5 |
| G12C G17A U28A C49A | ≤ 0.5 |
| G10C A15G C61A | ≤ 0.5 |
| A14C U35C A57U | ≤ 0.5 |
| U8C C11U U16G A21C C31G G39A G56C | ≤ 0.5 |
| C11A C27U C33U U35C C61G A65G | ≤ 0.5 |
| U32C A65U G68U | 0.622 |
| U3C C27G C33G G51C C60U C61U | ≤ 0.5 |
| A45C A70G | 0.957 |
| G17C U28A | 0.554 |
| C30A G63A | 0.83 |
| G6A A14C A37U U54A | ≤ 0.5 |
| A14U A45G U53C A65U | ≤ 0.5 |
| C49G A57U | 0.792 |

| Variant | yeast fitness |
| --- | --- |
| U26C C30U U47A G67U | ≤ 0.5 |
| C4U A21U U28C G52C A57C | ≤ 0.5 |
| G9A A21G G58C A70C | ≤ 0.5 |
| U7C G9C | 0.729 |
| A20G C33A A57G | 0.52 |
| G17A G25C A40U C66G | ≤ 0.5 |
| U35C C46U C55G | 0.507 |
| A14U U16C A42U | ≤ 0.5 |
| C5U G17A C46U G58A G63A U64A | ≤ 0.5 |
| C22U A42C | 0.808 |
| G10C C30G A43U G68U | ≤ 0.5 |
| C31A G63C | 0.62 |
| A20U A42C A69U | 0.564 |
| G6C A37G G44C A57U G68C | ≤ 0.5 |
| C11G A15U C55U | ≤ 0.5 |
| U8A C24A U28C G68U | 0.531 |
| C5U C22G G50C | ≤ 0.5 |
| C11G C24U G25A U47G | ≤ 0.5 |
| C22G C30G | 0.591 |
| U7A G38C A70G | ≤ 0.5 |
| G10A C30U U47A | ≤ 0.5 |
| G23C C29G A43U G50A G63A A65C | ≤ 0.5 |
| G6A C27G A42C | ≤ 0.5 |
| U2C C5G A37G G48A | ≤ 0.5 |

| Variant | yeast fitness |
| --- | --- |
| U7C A14G G17A | 0.531 |
| C11G A21U C24G G51A | ≤ 0.5 |
| U3C U28G G39C | ≤ 0.5 |
| G9C A14U G50C | 0.682 |
| G10A C24U C60U | ≤ 0.5 |
| G17A A21C C29G | 0.626 |
| G51A G67A | 0.872 |
| U13C C27G A37U C60A | 0.727 |
| G41A A42C G50C A70G | 0.621 |
| U19A C46U C55G G68A | ≤ 0.5 |
| A14C A36U | 0.591 |
| U54G C61G A65U | 0.596 |
| A37C U59G | 0.712 |
| C24A C30G | ≤ 0.5 |
| A15C G17A U28A A65U | 0.752 |
| U32A A36G G39C C62U | ≤ 0.5 |
| A43C G51C | 0.587 |
| C5U A15G C22G G41A A45U U47A C62U | ≤ 0.5 |
| C31U U32A | 0.661 |
| U7A C24U C30U C31G A57G | ≤ 0.5 |
| C4A U7A C11U C31U U59A | ≤ 0.5 |
| A15U A20G U28A C33G | ≤ 0.5 |
| C4A A36G C46G A57C | ≤ 0.5 |
| U19C A20C C31G | 0.542 |

| Variant | yeast fitness |
| --- | --- |
| U8C G10A U19C G41A U47C | 0.537 |
| G38A A40U G50C C60G | ≤ 0.5 |
| C27U G38A G48C | 0.562 |
| A15G C22U A36U C60A | 0.589 |
| C30A U35A | 0.569 |
| A20C C33G U59C | 0.685 |
| C4A C11G U19G G56C | 0.528 |
| U13C A45G C61G | ≤ 0.5 |
| U19C A43G A69U | 1.05 |
| A20C A21C C62G | ≤ 0.5 |
| C27G C31G C61G A69U | 0.55 |
| C24A C46A | 1.01 |
| C11A A14U U59C C62U | ≤ 0.5 |
| A14U U26C | 0.698 |
| G6A G44A C61G | ≤ 0.5 |
| C4A G9C C11G C33G A37C A45C | ≤ 0.5 |
| A15U A40U | 0.637 |
| C5G C29G A36U | ≤ 0.5 |
| G23C C62U | 0.743 |
| U8A U13A A14C U16C G67A | ≤ 0.5 |
| C24U C30A A65G | ≤ 0.5 |
| G50U A65G A70C | 0.59 |
| A21C C30G A45G C66A | ≤ 0.5 |
| U7G A15G U19C A21G G41A C55A G63C | ≤ 0.5 |

| Variant | yeast fitness |
| --- | --- |
| C5U A14G A15U U28A C33G G41C G56A | ≤ 0.5 |
| C29U A36G | 0.842 |
| C11G U16A A21G C24U | ≤ 0.5 |
| C4U A45C C55U G68C | ≤ 0.5 |
| G10A A15G C34G G68C | ≤ 0.5 |
| C4G C60G C61U | ≤ 0.5 |
| C11U A20U C24U G38A C49A A70U | ≤ 0.5 |
| C4G C5G A14U C46G A69U | ≤ 0.5 |
| U3A C27U C55A | 0.535 |
| C11A A21U C30A A45U C49U C55U | ≤ 0.5 |
| C33G A36U A57U | 0.581 |
| C5U G67U | 0.735 |
| A20C C27U C34G | 0.581 |
| C46A A69G | 0.932 |
| U16A C30G G44C | ≤ 0.5 |
| U2G G25C G52A | ≤ 0.5 |
| C29G U47G G63A A70U | ≤ 0.5 |
| C4U C22U C66U | 0.624 |
| A21C C34U A65U | ≤ 0.5 |
| U16G C46G | 1.06 |
| U8C U32A A40U G41C C46A G52A | ≤ 0.5 |
| C4A G9A G18C C22A G50C A65C | ≤ 0.5 |
| C4G U7A G9A C11U C30G C62A | 0.628 |
| C5A A15C C66U | ≤ 0.5 |

| Variant | yeast fitness |
| --- | --- |
| G12C C27U C33G G38C | ≤ 0.5 |
| U19C U32C U64A | 0.501 |
| A14C C22G G52C A65U | ≤ 0.5 |
| U32A C33U A40C | 0.661 |
| C24U G41A | 0.926 |
| C11G G63A | 0.605 |
| U16A U28A C60G C61A G63A | ≤ 0.5 |
| C5G C55U C61A | 0.605 |
| C29A G56A | 0.794 |
| C22U A43C U53C C62G | ≤ 0.5 |
| A43U C60G C62G | ≤ 0.5 |
| C5G G12A C46U | 0.572 |
| C5U G41A C49U A65G C66U | ≤ 0.5 |
| C31U G39A A57C | ≤ 0.5 |
| G41A A57G | 0.828 |
| C11U A21U U54A A70G | ≤ 0.5 |
| G18C A70U | 0.737 |
| A37U U59A | 0.706 |
| U3A C31U A45U G68C | ≤ 0.5 |
| U13A A40G A43C G50A G67C | ≤ 0.5 |
| C22A G25C A40C | 0.59 |
| G12C G50A U54A | ≤ 0.5 |
| C4U G52A C60A | 0.823 |

Reference: the RNAGym collection of RNA variant scans (doi:10.1126/science.aae0568)
